Source: ChEMBL document CHEMBL1136771, “Differential binding modes of diacylglycerol (DAG) and DAG lactones to protein kinase C (PK-C)” (J Med Chem, 2003)

Assay: Partition coefficient (logP)
Format: physicochemical
Conditions: octanol/water
Method in brief: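 Octanol/water log P was calculated, not measured, using a fragment-based atom/fragment-contribution estimation program applied to each ligand structure.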

logP	SMILES
5.8	CC(C)C(CC(=O)OC[C@H](CO)OC(=O)CC(C(C)C)C(C)C)C(C)C
4.1	CC(C)C/C=C1/CC(CO)(COC(=O)CC(C(C)C)C(C)C)OC1=O (stereo not given)
3.2	CC(C)=C1CC(CO)(COC(=O)CC(C(C)C)C(C)C)OC1=O (stereo not given)
5.7	CC(C)C(=CC(=O)O[C@@H](CO)COC(=O)CC(C(C)C)C(C)C)C(C)C
3.2	CC(C)CC(=O)OCC1(CO)CC(=C(C(C)C)C(C)C)C(=O)O1 (stereo not given)
4.1	CC(C)CC(=O)OCC1(CO)C/C(=C/CC(C(C)C)C(C)C)C(=O)O1 (stereo not given)
4.1	CC(C)C/C=C1\CC(CO)(COC(=O)CC(C(C)C)C(C)C)OC1=O (stereo not given)
4.1	CC(C)CC(=O)OCC1(CO)C/C(=C\CC(C(C)C)C(C)C)C(=O)O1 (stereo not given)
3.9	CC(C)=CC(=O)O[C@@H](CO)COC(=O)CC(C(C)C)C(C)C
3.9	CC(C)CC(=O)OC[C@H](CO)OC(=O)C=C(C(C)C)C(C)C
